# “And” between values parts separate entries of the source, which are not always exact repeats. Equal entries are not always repeated.
# Test system: HEK-293T
# Assay: Multiplex assay against HEK293T
# Type: toxicity, cell-based
# Conditions: human
# Outline: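 Four dyes were applied at seeding to live cells: Hoechst33342, BioTracker Green Microtubule Cytoskeleton Dye, MitoTracker Red and Annexin V Alexa Fluor 680. Imaging after compound addition used a CQ1 microscope at 37°C and 5% CO2. CellPathfinder machine-learning gating then sorted cells into Hoechst high-intensity objects or normal cells, normal cells into healthy, pyknosed or fragmented nuclei, and pyknosed cells into mitotic or apoptotic, with tubulin, mitochondrial-mass and membrane-permeability phenotypes given as per cents of healthy-nucleus cells.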
# [1] = 12 h, 1 µM, compound concentration 1 uM
# [2] = 12 h, 10 µM, compound concentration 10 uM
# [3] = 24 h, 1 µM, compound concentration 1 uM
# [4] = 24 h, 10 µM, compound concentration 10 uM
# [5] = 48 h, 1 µM, compound concentration 1 uM
# [6] = 48 h, 10 µM, compound concentration 10 uM
compound,measurement,setting,value
O=C(Nc1cc(C(F)(F)F)ccc1N1CCCCC1)c1ccncc1,Population Apoptotic (%),[1],16.06% and 9.24%
same,Population Fragmented Nuclei (%),[1],3.1% and 6.12%
same,Population Hoechst High Intensity Objects (%),[1],0%
same,Population Membrane Permeable-Phenotype (%),[1],0% and 10.53%
same,Population Mitochondria Different-Phenotype (%),[1],30.11% and 10.53%
same,Population Mitotic Cells (%),[1],83.94% and 90.76%
same,Population Normal (%),[1],100%
same,Population Pyknosed Nuclei (%),[1],42.41% and 80.95%
same,Total Cell Count,[1],323 and 147
same,Population Apoptotic (%),[2],17.75% and 24.64%
same,Population Fragmented Nuclei (%),[2],2.03% and 4.49%
same,Population Healthy Nuclei (%),[2],48.84% and 17.98%
same,Population Hoechst High Intensity Objects (%),[2],0.29% and 0%
same,Population Membrane Permeable-Phenotype (%),[2],0% and 3.12%
same,Population Mitochondria Different-Phenotype (%),[2],41.07% and 18.75%
same,Population Mitotic Cells (%),[2],82.25% and 75.36%
same,Population Normal (%),[2],99.71% and 100%
same,Population Pyknosed Nuclei (%),[2],49.13% and 77.53%
same,Population Tubulin-Different-Phenotype (%),[2],26.79% and 53.12%
same,Total Cell Count,[2],345 and 178
same,Population Apoptotic (%),[3],12.5% and 17.7%
same,Population Fragmented Nuclei (%),[3],1.79% and 1.82%
same,Population Healthy Nuclei (%),[3],72.45% and 29.7%
same,Population Hoechst High Intensity Objects (%),[3],0%
same,Population Membrane Permeable-Phenotype (%),[3],1.48% and 2.04%
same,Population Mitochondria Different-Phenotype (%),[3],13.33% and 12.24%
same,Population Mitotic Cells (%),[3],87.5% and 82.3%
same,Population Normal (%),[3],100%
same,Population Pyknosed Nuclei (%),[3],25.76% and 68.48%
same,Population Tubulin-Different-Phenotype (%),[3],11.36% and 12.24%
same,Population Apoptotic (%),[4],30.61% and 27.07%
same,Population Fragmented Nuclei (%),[4],1.11% and 2%
same,Population Healthy Nuclei (%),[4],66.15% and 31.5%
same,Population Hoechst High Intensity Objects (%),[4],0.22% and 0.5%
same,Population Membrane Permeable-Phenotype (%),[4],1.68% and 0%
same,Population Mitochondria Different-Phenotype (%),[4],34.01% and 33.33%
same,Population Mitotic Cells (%),[4],69.39% and 72.93%
same,Population Normal (%),[4],99.78% and 99.5%
same,Population Pyknosed Nuclei (%),[4],32.74% and 66.5%
same,Population Tubulin-Different-Phenotype (%),[4],39.39% and 14.29%
same,Total Cell Count,[4],450 and 201
same,Population Apoptotic (%),[5],6.88% and 14.29%
same,Population Fragmented Nuclei (%),[5],2.64% and 3.08%
same,Population Healthy Nuclei (%),[5],85.29% and 66.08%
same,Population Hoechst High Intensity Objects (%),[5],0%
same,Population Membrane Permeable-Phenotype (%),[5],5.84% and 0.67%
same,Population Mitochondria Different-Phenotype (%),[5],15.38% and 28.67%
same,Population Mitotic Cells (%),[5],93.12% and 85.71%
same,Population Normal (%),[5],100%
same,Population Pyknosed Nuclei (%),[5],12.07% and 30.84%
same,Population Apoptotic (%),[6],17.89% and 16.19%
same,Population Fragmented Nuclei (%),[6],3.13% and 3.08%
same,Population Healthy Nuclei (%),[6],80.83% and 56.54%
same,Population Hoechst High Intensity Objects (%),[6],0% and 0.76%
same,Population Membrane Permeable-Phenotype (%),[6],5.97% and 2.72%
same,Population Mitochondria Different-Phenotype (%),[6],47.9% and 43.54%
same,Population Mitotic Cells (%),[6],82.11% and 83.81%
same,Population Normal (%),[6],100% and 99.24%
same,Population Pyknosed Nuclei (%),[6],16.04% and 40.38%
same,Total Cell Count,[6],767 and 262
NCCc1cn(S(=O)(=O)c2c(Cl)nc3sccn23)c2ccccc12.O=C(O)C(=O)O,Population Apoptotic (%),[1],37% and 52%
same,Population Fragmented Nuclei (%),[1],5% and 8%
same,Population Healthy Nuclei (%),[1],83% and 78%
same,Population Hoechst High Intensity Objects (%),[1],7% and 8%
same,Population Membrane Permeable-Phenotype (%),[1],0%
same,Population Mitochondria Different-Phenotype (%),[1],53% and 66%
same,Population Mitotic Cells (%),[1],62% and 47%
same,Population Normal (%),[1],92% and 91%
same,Population Pyknosed Nuclei (%),[1],11% and 13%
same,Population Tubulin-Different-Phenotype (%),[1],40% and 34%
same,Total Cell Count,[1],446 and 316
same,Population Apoptotic (%),[2],63% and 64%
same,Population Fragmented Nuclei (%),[2],8%
same,Population Healthy Nuclei (%),[2],49% and 67%
same,Population Hoechst High Intensity Objects (%),[2],22% and 25%
same,Population Membrane Permeable-Phenotype (%),[2],0%
same,Population Mitochondria Different-Phenotype (%),[2],96% and 97%
same,Population Mitotic Cells (%),[2],36% and 35%
same,Population Normal (%),[2],77% and 74%
same,Population Pyknosed Nuclei (%),[2],42% and 23%
same,Population Tubulin-Different-Phenotype (%),[2],88% and 82%
same,Total Cell Count,[2],292 and 209
same,Population Apoptotic (%),[3],33% and 41%
same,Population Fragmented Nuclei (%),[3],9% and 12%
same,Population Healthy Nuclei (%),[3],79% and 78%
same,Population Hoechst High Intensity Objects (%),[3],6% and 4%
same,Population Membrane Permeable-Phenotype (%),[3],1%
same,Population Mitochondria Different-Phenotype (%),[3],28% and 46%
same,Population Mitotic Cells (%),[3],66% and 58%
same,Population Normal (%),[3],93% and 95%
same,Population Pyknosed Nuclei (%),[3],11% and 8%
same,Population Tubulin-Different-Phenotype (%),[3],26% and 19%
same,Total Cell Count,[3],585 and 438
same,Population Apoptotic (%),[4],74% and 75%
same,Population Fragmented Nuclei (%),[4],14%
same,Population Healthy Nuclei (%),[4],37% and 62%
same,Population Hoechst High Intensity Objects (%),[4],34%
same,Population Membrane Permeable-Phenotype (%),[4],2%
same,Population Mitochondria Different-Phenotype (%),[4],83% and 95%
same,Population Mitotic Cells (%),[4],25% and 24%
same,Population Normal (%),[4],65%
same,Population Pyknosed Nuclei (%),[4],48% and 22%
same,Population Tubulin-Different-Phenotype (%),[4],44% and 76%
same,Total Cell Count,[4],310 and 195
same,Population Apoptotic (%),[5],23% and 47%
same,Population Fragmented Nuclei (%),[5],16% and 12%
same,Population Healthy Nuclei (%),[5],77% and 82%
same,Population Hoechst High Intensity Objects (%),[5],3% and 5%
same,Population Membrane Permeable-Phenotype (%),[5],0% and 1%
same,Population Mitochondria Different-Phenotype (%),[5],22% and 23%
same,Population Mitotic Cells (%),[5],76% and 52%
same,Population Normal (%),[5],96% and 94%
same,Population Pyknosed Nuclei (%),[5],6% and 5%
same,Population Tubulin-Different-Phenotype (%),[5],19% and 14%
same,Total Cell Count,[5],972 and 678
same,Population Apoptotic (%),[6],53% and 78%
same,Population Fragmented Nuclei (%),[6],27% and 19%
same,Population Healthy Nuclei (%),[6],24% and 47%
same,Population Hoechst High Intensity Objects (%),[6],62% and 47%
same,Population Membrane Permeable-Phenotype (%),[6],11% and 1%
same,Population Mitochondria Different-Phenotype (%),[6],74% and 75%
same,Population Mitotic Cells (%),[6],46% and 21%
same,Population Normal (%),[6],37% and 52%
same,Population Pyknosed Nuclei (%),[6],47% and 33%
same,Population Tubulin-Different-Phenotype (%),[6],55% and 52%
same,Total Cell Count,[6],294 and 212
